Drawing on ChEMBL document CHEMBL2040747, “Synthesis and biological evaluation of isoxazole, oxazole, and oxadiazole containing heteroaryl analogs of biaryl ureas as DGAT1 inhibitors” (Eur J Med Chem, 2012), this text covers inhibition, solubility and Activity for 34 molecules.

Converted amounts (≈) assume the structure as drawn.

The target in data set [1] is Diacylglycerol O-acyltransferase 1 (Homo sapiens) (UniProt O75907). The data set can be described thus: Inhibition of human DGAT1 assessed as conversion of [14C]-oleoyl-CoA to [14C]-triglyceride at 1 uM after 10 mins by scintillation counting.
The nature of data set [2]: Aqueous solubility of the compound at pH 7.4 after 24 hrs. The format is physicochemical. To be noted: aqueous medium.
The subject of a further data set is Mus musculus. The experiment in a line: Antiobesity activity in Swiss mouse assessed as reduction in plasma triglyceride level at 3 mg/kg, po measured after 4 hrs by fat tolerance test. Format: functional. Further details: scale not given: the % may be the effect or the level left. The method in brief: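 Fasted Swiss mice (4-5 weeks, 25-30 g) gavaged with test compound at 3 mg/kg as a suspension in 0.5% CMC with Tween 80, or with vehicle. Olive oil bolus (10 ml/kg) given 1 h later. Plasma TG measured by kit at 1, 2, 3 and 4 h. AUC0-4h expressed relative to vehicle (100%). Mean ± SEM, n = 8.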

Sequence of Diacylglycerol O-acyltransferase 1 (Homo sapiens) (O75907 whole entry, looked up): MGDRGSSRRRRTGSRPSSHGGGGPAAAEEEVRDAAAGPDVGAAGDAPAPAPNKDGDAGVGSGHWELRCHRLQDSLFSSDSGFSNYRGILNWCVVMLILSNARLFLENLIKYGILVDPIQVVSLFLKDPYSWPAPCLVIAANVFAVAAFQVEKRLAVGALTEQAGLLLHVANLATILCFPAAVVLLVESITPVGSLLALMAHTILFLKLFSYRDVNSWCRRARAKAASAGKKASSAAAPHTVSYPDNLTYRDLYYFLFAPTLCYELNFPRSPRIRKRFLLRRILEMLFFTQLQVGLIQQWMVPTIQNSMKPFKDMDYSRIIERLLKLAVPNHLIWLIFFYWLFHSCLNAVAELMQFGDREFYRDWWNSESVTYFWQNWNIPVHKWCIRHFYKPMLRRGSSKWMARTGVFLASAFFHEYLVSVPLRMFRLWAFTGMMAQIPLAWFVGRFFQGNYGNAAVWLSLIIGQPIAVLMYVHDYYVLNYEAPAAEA

As for `CC(C)[C@H](NC(=O)c1nc(-c2ccc(NC(=O)Nc3ccc(F)cc3)cc2)no1)C(=O)O`, the inhibition in data set [1] was 61%.

Consider `CC(C)[C@H](NC(=O)c1ncc(-c2ccc(NC(=O)Nc3ccc(Cl)cc3F)cc2)o1)C(=O)O`, for which the inhibition in data set [1] amounted to 70%.

Take `CC(C)[C@H](NC(=O)c1cc(-c2ccc(OCc3ccc(F)cc3)cc2)no1)C(=O)O`: the inhibition in data set [1] worked out at 18%.

`CC(C)[C@H](NC(=O)c1cc(-c2ccc(Nc3nc4ccc(F)cc4s3)cc2)no1)C(=O)O` displayed a solubility at 24 h in data set [2] of 60 µg/mL (≈ 132 µM). Also, the Activity with Mus musculus amounted to 29%.

With `CC(C)[C@H](NC(=O)c1cc(-c2ccc(NC(=O)Nc3ccc(Cl)cc3Oc3ccccc3)cc2)no1)C(=O)O`, the solubility at 24 h in data set [2] turned out to be 140 µg/mL (≈ 255 µM). In the data set on Mus musculus, the Activity came out at 35%. In data set [1], the inhibition came to 91%.

`CC(C)[C@H](NC(=O)c1cc(-c2ccc(NC(=O)Nc3ccc(Cl)cc3)cc2)no1)C(=O)O`: the inhibition in data set [1] stood at 84%.

As for `CC(C)[C@H](NC(=O)c1nc(-c2ccc(NC(=O)Nc3ccc(Cl)cc3)cc2)no1)C(=O)O`, the inhibition in data set [1] amounted to 40%.

Turning to `Cc1ccccc1S(=O)(=O)NC(=O)Nc1ccc(-c2cc(C(=O)N[C@H](C(=O)O)C(C)C)on2)cc1`, the inhibition in data set [1] turned out to be 26%.

With `CC(C)[C@H](NC(=O)c1cc(-c2ccc(NC(=O)Nc3cccc(C(F)(F)F)c3)cc2)no1)C(=O)O`, the inhibition in data set [1] was 85%.

Consider `CC(C)[C@H](NC(=O)c1nc(-c2ccc(NC(=O)Nc3ccc(F)cc3F)cc2)no1)C(=O)O`, for which, in data set [1], the inhibition was 75%.

On to `CC(C)[C@H](NC(=O)c1ncc(-c2ccc(NC(=O)Nc3cccc(C(F)(F)F)c3)cc2)o1)C(=O)O`, for which the inhibition in data set [1] stood at 75%.

As to `Cc1ccc(NC(=O)Nc2ccc(-c3cnc(C(=O)N[C@H](C(=O)O)C(C)C)o3)cc2)cc1C`, the inhibition in data set [1] came out at 69%.

Take `CC(C)[C@H](NC(=O)c1ncc(-c2ccc(NC(=O)Nc3ccc(Cl)cc3Oc3ccccc3)cc2)o1)C(=O)O`: the inhibition in data set [1] turned out to be 91%.

As to `CC(C)[C@H](NC(=O)c1nc(-c2ccc(NC(=O)Nc3ccccc3Cl)cc2)no1)C(=O)O`, in data set [1], the inhibition was determined as 62%.

In the case of `Cc1ccc(NC(=O)Nc2ccc(-c3cc(C(=O)N[C@H](C(=O)O)C(C)C)on3)cc2)cc1`, in data set [2], the concentration in solution (solubility at 24 h) came to 380 µg/mL (≈ 871 µM). The Activity in the data set on Mus musculus is given as 79%. Further, the inhibition in data set [1] turned out to be 80%.

As for `CC(C)[C@H](NC(=O)c1cc(-c2ccc(NC(=O)C(=O)Nc3cccc(C(F)(F)F)c3)cc2)no1)C(=O)O`, the inhibition in data set [1] was 16%.

`CC(C)[C@H](NC(=O)c1cc(-c2ccc(NC(=O)c3ccc(F)cc3)cc2)no1)C(=O)O`: in data set [1], the inhibition stood at 44%.

As to `CC(C)[C@H](NC(=O)c1cc(-c2ccc(NC(=O)Nc3ccc(F)cc3)cc2)no1)C(=O)O`, the inhibition in data set [1] stood at 78%.

Take `COc1ccc(NC(=O)Nc2ccc(-c3cc(C(=O)N[C@H](C(=O)O)C(C)C)on3)cc2)cc1`: the solubility at 24 h in data set [2] came to 430 µg/mL (≈ 950 µM). Besides, the Activity in the data set on Mus musculus was determined as 90%.

With `CC(C)[C@H](NC(=O)c1nc(-c2ccc(NC(=O)Nc3cccc(C(F)(F)F)c3)cc2)no1)C(=O)O`, in data set [1], the inhibition came to 48%.

Regarding `CC(C)[C@H](NC(=O)c1cc(-c2ccc(NC(=O)Nc3ccc(Cl)cc3F)cc2)no1)C(=O)O`, in data set [1], the inhibition amounted to 90%.

Regarding `CC(C)[C@H](NC(=O)c1cc(-c2ccc(NC(=O)Nc3ccccc3Cl)cc2)no1)C(=O)O`, the inhibition in data set [1] was 90%.

Consider `CC(C)[C@H](NC(=O)c1ccc(-c2ccc(Nc3nc4ccc(F)cc4s3)cc2)cc1)C(=O)O`, for which the solubility at 24 h in data set [2] was 10 µg/mL (≈ 21.6 µM). In addition, the Activity in the data set on Mus musculus is 84%.

Consider `CC(C)[C@H](NC(=O)c1cc(-c2ccc(NS(=O)(=O)c3c(F)cccc3F)cc2)no1)C(=O)O`, for which the inhibition in data set [1] turned out to be 23%.

As for `CC(C)[C@H](NC(=O)c1ncc(-c2ccc(NC(=O)Nc3ccccc3Cl)cc2)o1)C(=O)O`, the inhibition in data set [1] is 80%.

As for `Cc1ccc(NC(=O)Nc2ccc(-c3cc(C(=O)N[C@H](C(=O)O)C(C)C)on3)cc2)cc1C`, the inhibition in data set [1] is 83%.

In the case of `CC(C)[C@H](NC(=O)c1cc(-c2ccc(NC(=O)Nc3cccc(Cl)c3)cc2)no1)C(=O)O`, the inhibition in data set [1] came to 84%.

As for `CC(C)[C@H](NC(=O)c1cc(-c2ccc(NC(=S)Nc3ccccc3F)cc2)no1)C(=O)O`, the inhibition in data set [1] was found to be 72%.

`CC(C)[C@H](NC(=O)c1cc(-c2ccc(NC(=O)[C@H](O)c3ccccc3)cc2)no1)C(=O)O`: the inhibition in data set [1] was found to be 59%.

Turning to `CC(C)[C@H](NC(=O)c1nc(-c2ccc(NC(=O)Nc3cccc(Cl)c3)cc2)no1)C(=O)O`, the inhibition in data set [1] was determined as 71%.

`CC(C)[C@H](NC(=O)c1ncc(-c2ccc(NC(=O)Nc3ccc(Cl)cc3)cc2)o1)C(=O)O`: in data set [1], the inhibition stood at 59%.

For `CC(C)[C@H](NC(=O)c1ncc(-c2ccc(NC(=O)Nc3cccc(Cl)c3)cc2)o1)C(=O)O`, the inhibition in data set [1] was determined as 72%.

For `CC(C)[C@H](NC(=O)c1cc(-c2ccc(NC(=O)Nc3ccc(F)cc3F)cc2)no1)C(=O)O`, in data set [1], the inhibition is 85%.

For the molecule `Cc1ccc(NC(=O)Nc2ccc(-c3noc(C(=O)N[C@H](C(=O)O)C(C)C)n3)cc2)cc1`, the inhibition in data set [1] was 61%.
